From ChEMBL document CHEMBL1135704, “Design, synthesis, and evaluation of novel 2-substituted 3-hydroxypyridin-4-ones: structure-activity investigation of metalloenzyme inhibition by iron chelators” (J Med Chem, 2002)

Key:
[1] = Inhibitory activity against 5-lipoxygenase, by using soybean lipoxygenase spectrophotometric assay; parameters: concentration or dose not given beside the values; conditions: concentration not given here
Outline: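 Soybean lipoxygenase (10 000 units/mL stock in 0.2 M borate pH 9.0; final 500 units per 3.0 mL) preincubated 30 min at room temperature with chelator at 110 µM iron-binding equivalents or diluent; reaction started with linoleic acid in borate buffer. Linoleic hydroperoxide formation followed at 234 nm (ε 23600 M-1 cm-1); rate versus control gives % inhibition.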

[2] = Partition coefficient (logP); format: physicochemical; conditions: octanol/water
Outline: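 Distribution coefficient D7.4 between 1-octanol and 50 mM MOPS pH 7.4 (mutually saturated). Ligand in aqueous phase at 0.5–1.5 absorbance near 280 nm; octanol added in aliquots, aqueous UV absorbance monitored continuously to equilibrium after each. D = [(A0−A1)/A1]·(Vw/Vo) per addition.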

Rattus norvegicus [3] = species on record: Rattus norvegicus; test: The compound was tested for % iron mobilization in Fe-Ferritin Loaded Rat model; format: functional
Outline: (§1)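 One hour later chelator given orally at 450 µmol/kg (controls: equal volume water); individual metabolic cages, food returned 1 h post-dose. Killed 24 h after labelling; liver and GI tract with contents and feces gamma-counted. Mean ± SD, n = 5.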

Rattus norvegicus [4] = test: The compound was tested in vivo for Iron Mobilization efficacy in Fe-Ferritin Loaded Rat model; format: functional; outline: as §1

SMILES	inhibition [1] [%]	logP [2]	Mobilization (Rattus norvegicus [3]) [%]	Efficacy (Rattus norvegicus [4]) [%]
CCn1ccc(=O)c(O)c1C	58.4			
COCc1c(O)c(=O)cc(C)n1C	14.8	-0.41		
Cc1cc(=O)c(O)c(CNC(=O)C(C)C)n1C	21	-0.35		
Cn1ccc(=O)c(O)c1	59.4	-0.6		
Cc1c(O)c(=O)ccn1C [DEFERIPRONE]	39.4		13.4	9.5
CCc1c(O)c(=O)ccn1C	48.5	-0.21		
CCCNC(=O)CCC(=O)NCc1c(O)c(=O)cc(C)n1C	2.1	-0.701	23.3	19.4
CCCCCCCCn1ccc(=O)c(O)c1C	98.7			
CC(=O)NCCC(=O)NCc1c(O)c(=O)cc(C)n1C	3.8	-1.7	9.7	5.9
CCCCCCn1ccc(=O)c(O)c1C	93.2			
CCC(=O)NCc1c(O)c(=O)cc(C)n1C	13.5	-0.72		
CCCCc1c(O)c(=O)cc(C)n1C	29.6	0.9		
CCCCn1ccc(=O)c(O)c1C	80			
CCCCCn1ccc(=O)c(O)c1C	90			
CC(=O)NCc1c(O)c(=O)cc(C)n1C	18.5			
CCCc1c(O)c(=O)cc(C)n1C	30	0.4		
